From ChEMBL document CHEMBL4130614, “Synthesis and Bioactivity of Reduced Chalcones Containing Sulfonamide Side Chains” (J Nat Prod, 2018)

Assays:
[1] = test system: Mycobacterium tuberculosis; assay: Antibacterial activity against Mycobacterium tuberculosis H37Rv ATCC 25618 measured at 24 hrs interval by BACTEC radiometric method; assay type: functional
Outline: (§1)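 H37Rv grown in 7H9 with ADC to about 0.16 A600 (one McFarland), inoculated into BACTEC vials and incubated at 37 °C to GI 500 (±50). This primary culture was then dosed with filter-sterilised compound at 10 μM in DMSO (final DMSO 2.5%) and held at 37 °C. Growth was read every 24 h as radiometric CO₂ growth index against controls.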

[2] = test system: Mycobacterium tuberculosis; assay: Antibacterial activity against Mycobacterium tuberculosis H37Rv ATCC 25618 assessed as growth inhibition at 10 uM measured at 24 hrs interval by BACTEC radiometric method relative to control; assay type: functional; details: for inhibition of growth at 10 µM: Mycobacterium tuberculosis, H37Rv ATCC 25618, 24 h, read-out: GI; outline: as §1
Plasmodium falciparum = assay: Antiplasmodial activity against chloroquine-sensitive Plasmodium falciparum NF54 by lactate dehydrogenase assay; assay type: functional, organism-based
Outline: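 Asexual erythrocyte-stage P. falciparum kept in continuous in vitro culture (modified Trager–Jensen). Activity quantified by parasite lactate dehydrogenase assay (modified Makler method). Triplicate wells, on one or two separate occasions. IC50 from full dose–response curves by nonlinear curve fitting. Chloroquine run as internal standard to monitor conditions.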

[3] = Mycobacterium tuberculosis, H37Rv ATCC 25618, 24 h, read-out: MIC99

Structure (SMILES)	MIC99 [1, 3]	inhibition of growth at 10 µM [2]	IC50 (Plasmodium falciparum)	also measured
CN(C)Cc1ccc(CCCc2ccccc2)cc1O	> 10 µM	–	–	growth inhibition (GI) [2]: 74%
CN(C)Cc1cc(CCCc2ccccc2)cc(CN(C)C)c1O.Cl.Cl	–	–	–	MIC99 [1]: >10 µM; growth inhibition (GI) [2]: 33%
CN(C)Cc1cc(CCCc2ccccc2)cc(CN(C)C)c1O	> 10 µM	42%	–	–
Oc1cccc(CCCc2ccccc2)c1	> 10 µM	94%	Not Active	–
NS(=O)(=O)c1ccc(NCc2ccc(CCCc3ccccc3)cc2O)cc1	> 10 µM	14%	Not Active	–
CN(C)Cc1ccc(CCCc2ccccc2)cc1O.Cl	–	–	–	MIC99 [1]: >10 µM; growth inhibition (GI) [2]: 36%
NS(=O)(=O)c1ccc(NCc2cc(CCCc3ccccc3)cc(CNc3ccc(S(N)(=O)=O)cc3)c2O)cc1	> 10 µM	0%	–	–
Oc1ccc(CCCc2ccccc2)cc1	> 10 µM	96%	–	–
C[C@H]1[C@H](OC(=O)CCC(=O)O)O[C@@H]2O[C@@]3(C)CC[C@H]4[C@H](C)CC[C@@H]1[C@@]24OO3 [ARTESUNATE]	–	–	–	IC50 (Plasmodium falciparum; Plasmodium falciparum, NF54, read-out: IC50): < 5.2 µM
COc1ncnc(NS(=O)(=O)c2ccc(N)cc2)c1OC [SULFADOXINE]	–	–	Not Active	–
Cc1cc(NS(=O)(=O)c2ccc(N)cc2)no1 [SULFAMETHOXAZOLE]	–	–	Not Active	–
Nc1ccc(S(N)(=O)=O)cc1 [SULFANILAMIDE]	> 10 µM	0%	Not Active	–
